Measurements from publication PMC8887543 (Nucleic Acids Research, 2022).

Experiments:
MCF-7 cells = assay: BRACO19 displacement in stained cells, confocal imaging; format: cell-based, human; settings: ligand 5 μM, BRACO19 0–15 μM
In short: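 MCF-7 cells were stained with the test compound (5 μM) plus increasing BRACO19 (0–15 μM) for displacement. Images were taken by laser-scanning confocal microscopy with 488 nm excitation. A parallel solution assay followed fluorescence of the compound (5 μM) bound to nucleic acid under the same BRACO19 range.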

[1] = test system: dT21 (DNA, single strand) TTTTTTTTTTTTTTTTTTTTT; assay: fluorescence light-up; settings: 60 mM KCl; 10 mM Tris-HCl, pH 7.4
[2] = test system: G4-DNA (c-MYC promoter, telomeric) versus other nucleic acids; assay: Selectivity screening by induced fluorescence with 20 nucleic acids; format: binding; settings: 5 μM ligand, 18 μM nucleic acid, Tris–HCl pH 7.4, 60 mM KCl
In short: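 For induced-fluorescence selectivity, the test compound (5 μM) was mixed with each nucleic acid (18 μM) in 10 mM Tris–HCl (pH 7.4) with 60 mM KCl. Emission was recorded on a fluorescence spectrometer against compound alone without DNA. Samples were also viewed under 302 nm UV illumination.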

- binding [1]: weak
SMILES: CN1C(=Cc2cc[n+](C)c3ccccc23)Sc2ccccc21 [TO, thiazole orange]
- Fluorescence change in stained cells after BRACO19 treatment (MCF-7 cells): not obvious
- Selectivity toward G4-DNA structures by induced fluorescence [2]: non-selective
